This is an account of results in ChEMBL document CHEMBL2384965, “ABSOLUTE CONFIGURATION AND BIOLOGICAL PROPERTIES OF ENANTIOMERS OF CFTR INHIBITOR BPO-27” (ACS Med Chem Lett, 2013).

A short description of data set [1]: Drug metabolism in rat liver microsomes at 5 uM measured over 4 hrs by LC/MS analysis in presence of NADPH. It is filed as ADME, Microsome. The note with it: read-out: Drug metabolism.
For data set [2], the target named is T1, Cystic fibrosis transmembrane conductance regulator (Homo sapiens, UniProt P13569). In words: Inhibition of wild type human CFTR chloride conductance expressed in forskolin-stimulated rat FRT cells at 100 nM by short-circuit current analysis in presence of transepithelial chloride gradient. The class given is cell-based. Put shortly:
(§1)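 FRT epithelial cells expressing human wild-type CFTR, basolateral membrane permeabilized with amphotericin B, transepithelial chloride gradient applied. CFTR chloride conductance activated with 10 μM forskolin; inhibition read as the reduction in short-circuit current.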
Target sequence in this assay (P13569 whole entry, looked up): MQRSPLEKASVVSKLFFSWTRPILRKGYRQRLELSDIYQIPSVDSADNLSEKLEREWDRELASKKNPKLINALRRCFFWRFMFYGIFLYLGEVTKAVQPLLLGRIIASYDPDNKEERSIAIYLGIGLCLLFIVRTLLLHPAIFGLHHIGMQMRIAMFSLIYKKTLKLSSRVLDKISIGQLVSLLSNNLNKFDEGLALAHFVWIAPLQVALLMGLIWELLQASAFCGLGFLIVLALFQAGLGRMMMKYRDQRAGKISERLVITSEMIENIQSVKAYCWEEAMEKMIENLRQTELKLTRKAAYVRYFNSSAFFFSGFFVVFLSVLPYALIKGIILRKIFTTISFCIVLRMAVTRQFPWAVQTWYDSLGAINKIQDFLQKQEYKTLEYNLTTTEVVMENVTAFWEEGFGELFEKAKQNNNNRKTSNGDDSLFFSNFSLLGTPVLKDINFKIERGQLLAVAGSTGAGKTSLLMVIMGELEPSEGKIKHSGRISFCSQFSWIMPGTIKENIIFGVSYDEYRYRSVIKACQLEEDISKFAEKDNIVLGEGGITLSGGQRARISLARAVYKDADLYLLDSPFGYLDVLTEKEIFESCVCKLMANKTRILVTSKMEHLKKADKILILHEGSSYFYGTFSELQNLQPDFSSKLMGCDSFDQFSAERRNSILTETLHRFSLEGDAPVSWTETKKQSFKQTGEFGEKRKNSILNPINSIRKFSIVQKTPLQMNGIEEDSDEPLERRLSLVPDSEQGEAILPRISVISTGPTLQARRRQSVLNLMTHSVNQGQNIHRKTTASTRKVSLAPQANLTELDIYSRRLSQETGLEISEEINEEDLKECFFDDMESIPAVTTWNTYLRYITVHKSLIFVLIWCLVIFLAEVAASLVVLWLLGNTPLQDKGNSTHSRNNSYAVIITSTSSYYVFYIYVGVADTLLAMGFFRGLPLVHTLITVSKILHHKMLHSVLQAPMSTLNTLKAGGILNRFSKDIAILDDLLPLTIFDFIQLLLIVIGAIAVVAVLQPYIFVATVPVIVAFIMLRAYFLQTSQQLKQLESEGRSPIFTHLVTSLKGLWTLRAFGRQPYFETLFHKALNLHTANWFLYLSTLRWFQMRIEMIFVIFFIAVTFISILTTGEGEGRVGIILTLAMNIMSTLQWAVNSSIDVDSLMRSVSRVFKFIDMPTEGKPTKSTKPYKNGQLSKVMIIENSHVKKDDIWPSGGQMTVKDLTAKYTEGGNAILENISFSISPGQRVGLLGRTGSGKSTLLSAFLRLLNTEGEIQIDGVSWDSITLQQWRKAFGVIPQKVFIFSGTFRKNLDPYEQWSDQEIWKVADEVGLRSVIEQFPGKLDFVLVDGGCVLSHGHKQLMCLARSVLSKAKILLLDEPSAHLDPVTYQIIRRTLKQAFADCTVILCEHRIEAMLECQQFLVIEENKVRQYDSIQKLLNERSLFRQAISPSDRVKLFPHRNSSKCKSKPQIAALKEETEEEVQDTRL

A short description of data set [3]: Half life in CD1 mouse at 10 mg/kg, ip administered as bolus dose. The class given is ADME, organism-based. More on the design: dose 10 mg/kg, route intraperitoneal. To be noted: in vivo. Put shortly: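 Single bolus i.p. dose of 10 mg/kg in mice, given in 5% DMSO, 2.5% Tween-80 and 2.5% PEG400 in water. Blood sampled at set times; serum compound measured by LC/MS ion chromatograms (m/z 548 [M+H]+) against a calibration of known amounts spiked into blood (linear, sensitivity better than 500 nM). Mean ± S.E., n = 3; t1/2 from the decay of the parent compound.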

The nature of data set [4]: Drug uptake in CD1 mouse kidney at 10 mg/kg, ip administered as bolus dose measured at 4 hrs by LC-MS analysis. The class given is ADME, organism-based. To be noted: read-out: Drug uptake. More on the design: dose 10 mg/kg, route intraperitoneal. Put shortly: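 Mice received a single bolus intraperitoneal dose of 10 mg/kg in 5% DMSO, 2.5% Tween-80 and 2.5% PEG400 in water. Kidney homogenate was taken at 4 h and the compound measured by LC/MS (3 mice).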

Data set [5] concerns Serum. As to the kind of experiment: Metabolic stability in mouse serum assessed as formation of (S)-BPO-27 at 5 mg measured at 4 hrs by hydrogen-deuterium exchange assay. It is filed as ADME, cell-free.
In data set [6] the target is T1, Cystic fibrosis transmembrane conductance regulator. As to the kind of experiment: Inhibition of wild type human CFTR chloride conductance expressed in forskolin-stimulated rat FRT cells by short-circuit current analysis in presence of transepithelial chloride gradient. The class given is cell-based. Put shortly: as §1
The subject of data set [7] is Serum. In words: Metabolic stability in mouse serum at 5 mg after 4 hrs by hydrogen-deuterium exchange assay. It is filed as ADME, cell-free.

Activity calls are given as the source filed them. The rule behind the calls is not given here. A value given as a limit tells only on which side of the number the result lay.

As to `Cn1c(=O)c2c(-c3ccccc3)n3c(c2n(C)c1=O)[C@@H](c1ccc(Br)o1)Oc1ccc(C(=O)O)cc1-3`, in data set [1], the metabolised at 4 h, 5 µM was below 5%. For `CC(C)N.Cn1c(=O)c2c(-c3ccccc3)n3c(c2n(C)c1=O)[C@@H](c1ccc(Br)o1)Oc1ccc(C(=O)O)cc1-3` [listing 1 of 2 here], in data set [2], the inhibition entry is “inactive”.

In the case of `Cn1c(=O)c2c(-c3ccccc3)n3c(c2n(C)c1=O)[C@H](c1ccc(Br)o1)Oc1ccc(C(=O)O)cc1-3`, in data set [1], the metabolised at 4 h, 5 µM was below 5%. In addition, the half-life (usually the time in which the quantity being followed falls by half) in data set [3] is 1.6 h. Also, the concentration at 4 h in data set [4] came to 600 nM. In addition, the Stability result with Serum [5] is recorded as “Stable”. In the case of `CC(C)N.Cn1c(=O)c2c(-c3ccccc3)n3c(c2n(C)c1=O)[C@H](c1ccc(Br)o1)Oc1ccc(C(=O)O)cc1-3` [listing 1 of 2 here], in data set [6], the IC50 (usually the point on the concentration scale where inhibition reaches its midpoint) stood at 4 nM. As to `CCOC(=O)c1ccc2c(c1)-n1c(-c3ccccc3)c3c(=O)n(C)c(=O)n(C)c3c1[C@@H](c1ccc(Br)o1)O2`, in data set [2], the inhibition entry is “inactive”. In the case of `CC(C)N.Cn1c(=O)c2c(-c3ccccc3)n3c(c2n(C)c1=O)[C@H](c1ccc(Br)o1)Oc1ccc(C(=O)O)cc1-3` [listing 2 of 2 here], in data set [6], the inhibition entry was “Dose-dependent effect”. In data set [2], the inhibition result is “Active”. `CC(C)N.Cn1c(=O)c2c(-c3ccccc3)n3c(c2n(C)c1=O)[C@@H](c1ccc(Br)o1)Oc1ccc(C(=O)O)cc1-3` [listing 2 of 2 here]: the Stability entry in the data set with Serum [7] is “Stable”.
